Each structure is given as a SMILES string.

Data set [1] is described as follows: Toxicity against rat mixed cortical cells cultures at 10 uM. In kind it is cell-based.
The species entered for data set [2] is Rattus norvegicus. The data set is described as follows: Inhibition of hydrogen peroxide-induced inactivation of mitochondrial NADH:ubiquinone oxidoreductase iron sulfur cluster N2 at 10 uM. The method, boiled down:
(§1)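 Rat brain submitochondrial particles were incubated for 30 min with hydrogen peroxide, peroxynitrite or doxorubicin, with or without nitrone at 10 µM. Complex I iron sulfur cluster N2 activity was measured as ferricyanide reduction. The value is the percentage inhibition of oxidative inactivation. Data are mean ± SEM (N = 10). Controls were vehicle-treated particles exposed to oxidotoxin alone; statistics were ANOVA with Bonferroni t-test.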

The species named for data set [3] is Rattus norvegicus. The data set is described as follows: Inhibition of peroxynitrite-induced inactivation of mitochondrial NADH:ubiquinone oxidoreductase iron sulfur cluster N2 at 10 uM. The procedure, abridged: as §1
The species entered for data set [4] is Rattus norvegicus. The data set is described as follows: Inhibition of doxorubicin-induced inactivation of mitochondrial NADH:ubiquinone oxidoreductase iron sulfur cluster N2 at 10 uM. The method, boiled down:
as §1

Data set [5] is described as follows: Cytoprotection in rat mixed cortical cells cultures assessed as inhibition of hydrogen peroxide-induced cell death at 10 uM after 24 hrs. In kind it is functional. The method, boiled down:
(§2)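 Mixed cortical cultures were treated for 24 h with oxidotoxin (hydrogen peroxide, peroxynitrite or doxorubicin, 200 µM), with antioxidant added at 10 µM. The value is the percentage inhibition of Trypan blue absorbance, read as enhanced cell survival. Data are mean ± SEM (N = 10). Comparison was against vehicle control by ANOVA with Bonferroni t-test.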

Data set [6] is described as follows: Cytoprotection in rat mixed cortical cells cultures assessed as inhibition of peroxynitrite-induced cell death at 10 uM after 24 hrs. The class given is functional. The procedure, abridged: as §2
The nature of data set [7]: Cytoprotection in rat mixed cortical cells cultures assessed as inhibition of doxorubicin-induced cell death at 10 uM after 24 hrs. The class given is functional. The method, boiled down: as §2
Data set [8] relates to Rotifers. The data set is described as follows: Cytoprotection against hydrogen peroxide-induced toxicity in rotifer assessed as viability at 10 uM. In kind it is functional, Rotifera. The method, boiled down:
(§3)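 Whole rotifers were exposed for 24 h to oxidotoxin (hydrogen peroxide or doxorubicin, 200 µM), with nitrone antioxidant added at 10 µM. Read-out was the percentage of viable organisms. Data are mean ± SEM (N = 10). Comparison was against vehicle control by ANOVA followed by Bonferroni t-test.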

In data set [9] the test system is Rotifers. The data set is described as follows: Cytoprotection against doxorubicin-induced toxicity in rotifer assessed as viability at 10 uM. The class given is functional, Rotifera. The method, boiled down:
as §3

Regarding `CCCCCCCC(=O)NCC(C)(C)/[N+]([O-])=C/c1ccccc1OCC`, the Activity result in [1] is listed as “Toxic”.

The term inhibition denotes the drop in the measured response relative to a control, in per cent. For the compound `CC(C)(C)/[N+]([O-])=C\c1ccc(CNC(=O)[C@@H](O)[C@H](O)[C@H](O[C@@H]2O[C@H](CO)[C@H](O)[C@H](O)[C@H]2O)C(O)CO)cc1` (stereo partly specified), the results for the inhibition in the data set listed under Rattus norvegicus [2], in the data set listed under Rattus norvegicus [3] and in the data set listed under Rattus norvegicus [4] were 25.1%, 17.3% and 13.5%, respectively. Further, the inhibition at 10 µM in data set [5] came out at 18.3%; in data set [6], 17.3%; in data set [7], 18.5%. For the same compound, the results for the Activity with Rotifers [8] and in the data set with Rotifers [9] were 18.6% and 18.2%, respectively.

With `CCCCCCCC(=O)NCC(C)(C)/[N+]([O-])=C/c1ccc(CNC(=O)[C@H](O)[C@H](O)[C@H](O[C@@H]2O[C@H](CO)[C@H](O)[C@H](O)[C@H]2O)[C@@H](O)CO)cc1`, the figures for the inhibition in the data set listed under Rattus norvegicus [2], in the data set listed under Rattus norvegicus [3] and in the data set listed under Rattus norvegicus [4] were 78.3%, 72.5% and 90.7%, respectively. The figures for the inhibition at 10 µM in data set [5], in [6] and in data set [7] were 81%, 61% and 82%, respectively. Besides, the figures for the Activity with Rotifers [8] and in the data set with Rotifers [9] were 83% and 85.8%, respectively.

With `CCCCCCCC(=O)NCC(C)(C)/[N+]([O-])=C/c1ccc(C(=O)NCC(=O)NC(CO)(CO)CO)cc1`, the inhibition was 59.2% in the data set listed under Rattus norvegicus [2], 40.5% in the data set listed under Rattus norvegicus [3] and 83.5% in the data set filed under Rattus norvegicus [4]. Moreover, the inhibition at 10 µM in data set [5] stood at 33.8%; in data set [6], 30.5%; in data set [7] it was 74.3%. In addition, the Activity is recorded as 24.1% in the data set with Rotifers [8] and 54.3% with Rotifers [9].

With `CC(C)(CNC(=O)CCC(F)(F)C(F)(F)C(F)(F)C(F)(F)C(F)(F)C(F)(F)F)/[N+]([O-])=C/c1ccc(CNC(=O)[C@H](O)[C@H](O)[C@H](O[C@@H]2O[C@H](CO)[C@H](O)[C@H](O)[C@H]2O)[C@@H](O)CO)cc1`, the inhibition in the data set filed under Rattus norvegicus [2] was 51.9%; in the data set filed under Rattus norvegicus [3], 39.3%; in the data set filed under Rattus norvegicus [4] it was 57.3%. The inhibition at 10 µM in data set [5] is 63.4%; in [6], 40.1%; in data set [7], 34.9%. For the same compound, the Activity with Rotifers [8] worked out at 40.6%; in the data set with Rotifers [9], 30.6%.

Regarding `CC(C)(C)/[N+]([O-])=C/c1ccccc1`, the inhibition in the data set listed under Rattus norvegicus [2] was found to be 35%; in the data set filed under Rattus norvegicus [3], 27.6%; in the data set filed under Rattus norvegicus [4], 44.3%. The values for the inhibition at 10 µM in data set [5], in [6] and in data set [7] were 25%, 20.6% and 24.2%, respectively. Also, the figures for the Activity with Rotifers [8] and in the data set with Rotifers [9] were 25.6% and 18.7%, respectively.

(Values after ChEMBL document CHEMBL1148719, “Fine-tuning the amphiphilicity: a crucial parameter in the design of potent alpha-phenyl-N-tert-butylnitrone analogues” (J Med Chem, 2007).)
